Only some compounds are listed: those with a hit (about 2.5% of all), similar ones and a draw of the others.
PHOSPHO1 inh = blocks human PHOSPHO1 phosphatase activity | Q8TCT1 | inhibition, % at 13.3 µM | recombinant PHOSPHO1, absorbance phosphatase assay | AID 1565 | actives 1.1% (n = 290,000); in the data active = inhibition above about 60%
PfG6PD inh = PfG6PD (Plasmodium falciparum) enzyme inhibition; actives 0.78% (n = 350,000); inhibition, % at 20 µM; PfGluPho enzyme, NADPH resazurin-diaphorase fluorescence;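 active = inhibition reaching at least a set limit at 20 µM in the primary screen, cut at about 59% in these data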;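 also: 0% = DMSO wells with substrate and 100% = DMSO wells lacking glucose-6-phosphate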
EP2 antag = EP2 receptor (human) inhibition. P43116. C6 glioma cells expressing human EP2, cAMP TR-FRET; cells stimulated with saturating PGE2. inhibition, % at 25 µM. actives 0.52% (n = 260,000). AID 1422;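 active = percent inhibition above 40 after rounding to a whole number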;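 also: rat C6 glioma host cells with rolipram phosphodiesterase inhibitor present; the protocol text gives 20 µM as final concentration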
Target sequence (P43116 whole entry, looked up): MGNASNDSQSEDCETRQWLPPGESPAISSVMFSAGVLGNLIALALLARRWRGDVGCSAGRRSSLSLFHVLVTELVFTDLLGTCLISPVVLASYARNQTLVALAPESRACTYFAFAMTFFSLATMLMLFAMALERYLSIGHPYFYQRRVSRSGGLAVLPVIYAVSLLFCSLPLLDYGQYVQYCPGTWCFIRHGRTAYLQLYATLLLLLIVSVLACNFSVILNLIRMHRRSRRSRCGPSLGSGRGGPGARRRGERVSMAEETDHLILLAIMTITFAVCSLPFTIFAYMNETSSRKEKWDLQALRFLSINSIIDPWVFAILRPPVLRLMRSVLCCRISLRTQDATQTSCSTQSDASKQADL
TbHK1 inh = blocks Trypanosoma brucei hexokinase 1 activity. recombinant TbHK1, G6PDH-coupled NADH A340. inhibition, % at 10 µM. actives 0.11% (n = 220,000). AID 1430;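 active = inhibition of 50% or more in the single-dose primary screen; inactive = inhibition below 50%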
HKDC1 inhibitor = blocks human hexokinase HKDC1 activity | Q2TB90 | recombinant HKDC1, G6PDH/diaphorase resazurin coupled fluorescence | inhibition, % at 20 µM | actives 0.16% (n = 340,000);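 active = inhibition above about 35% when tested at 20 µM, limit read from the data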;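 also: plate controls were DMSO wells with enzyme for no effect and DMSO wells lacking enzyme for full effect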
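Material – in-house recombinant HK5 (HKDC1) enzyme · Quantity – HKDC1 at 5 µg/mL · Buffer or medium – pH 8.0 Tris buffer with 10 mM MgCl2 · Reagent – glucose with 1 mM ATP · Dosing – single 20 µM dose · Times – reaction time 90 min, room temperature, protected from light · Technique – resorufin fluorescence at 613 nm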
EP2 mod = modulators of human EP2 prostaglandin E2 receptor; actives 0.83% (n = 260,000); induction, % at 25 µM; P43116; EP2-expressing cells, cAMP HTRF FRET, PGE2 co-stimulation;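 active = compounds whose cAMP rise, as percent of the full-agonist control response, exceeds 60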;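 also: rat C6 glioma line stably carrying human EP2 under a CMV promoter; the protocol text gives 20 µM as final concentration; 100% = response of wells given 1 µM PGE2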
PfGluPho conf = PfG6PD inhibition, single-dose confirmed; shares compounds with PfG6PD inh; recombinant PfGluPho, NADPH-diaphorase-resazurin fluorescence; inhibition, % at 20 µM; actives 34% (n = 2,400); AID 504753;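 active = inhibition of at least 50% at 20 µM in any single replicate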;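 also: 0% = DMSO with substrate and 100% = DMSO lacking glucose-6-phosphate substrate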
Diaphorase 10uM = inhibits diaphorase or oxidizes, flagging false PfG6PD hits; shares compounds with PfG6PD inh; AID 504862; inhibition, % at 20 µM; diaphorase-coupled resazurin reduction, fluorescence, NADPH 10 uM; actives 39% (n = 820);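 active = average inhibition reaching 50% or more with the compound at 20 µM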;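 also: resorufin red fluorescence formed as diaphorase reduces resazurin using NADPH; 0% = DMSO with enzyme and 100% = DMSO without enzyme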
Diaphorase 30uM = inhibits diaphorase or oxidizes, flagging false PfG6PD hits | shares compounds with PfG6PD inh | Diaphorase/resazurin coupled assay, resorufin fluorescence, 30 uM NADPH | inhibition, % at 20 µM | actives 29% (n = 820) | AID 504863;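 active = inhibition averaging 50% or more, tested at 20 µM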;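 also: 0% = DMSO with enzyme and 100% = DMSO wells lacking diaphorase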
* marks the source's active call; other numbers are inactive results; / = no result shown.

SMILES	PHOSPHO1 inh	PfG6PD inh	EP2 antag	TbHK1 inh	HKDC1 inhibitor	EP2 mod	PfGluPho conf	others
COc1ccc(OC)c(S(=O)(=O)N2CCC(C(=O)Nc3cc(C)cc(C)c3)CC2)c1	/	/	5	/	/	-67	/
CCc1ccc2[nH]c(=O)c(CN(Cc3cccnc3)Cc3nnnn3C3CCCCC3)cc2c1	/	/	11	/	/	-7	/
O=C1C(Nc2ccccc2)=C(N2CCCCC2)C(=O)c2ccccc21	50	26	23	-6	14	-4	/
O=C(O)CCS(=O)(=O)c1cccc2cccnc12	10	-1	4	0	-8	14	/
COc1cccc(NC(=O)CN2CCC3(CC2)Nc2ccccc2-n2cccc23)c1	/	/	/	/	/	-68	/
CC(C)c1nnc(NC(=O)c2sc3ccccc3c2Cl)s1	48	64*	15	-24	-4	-8	63*	Diaphorase 10uM=39;Diaphorase 30uM=36
Cc1cccc(-n2c(=S)[nH]c3sc4c(c3c2=O)CCc2ccccc2-4)c1	4	67*	17	-10	6	34	52*	Diaphorase 10uM=-24;Diaphorase 30uM=6
COc1ccc(-c2cn3cc(C)ccc3n2)cc1OC	-3	61*	14	-9	-1	-31	43
COc1ccc(-n2cnc(=S)[nH]c2=S)cc1	/	75*	/	/	-18	/	7
CCOC(=O)c1[nH]c2cc(C)sc2c1CO	/	/	2	/	/	-27	/
COc1cc(CNc2ccc3[nH]c(=O)[nH]c3c2)cc(Cl)c1OCC(=O)NC(C)(C)C	16	83*	36	-2	11	6	38
COC(=O)c1ccccc1NC(=O)c1sc(=S)n(C)c1N	90*	63*	19	-23	-2	-11	40
CCCCCC(O)CCC(=O)NNC1=CC(=O)CC(C)(C)C1 (stereo not given)	8	8	6	5	-6	10	/
O=C1OC(c2ccccc2)(c2ccc3cc(O)ccc3c2)c2ccccc21 (stereo not given)	/	62*	/	/	15	/	-10
COCCn1c(N2CCCCC2)nc2c1c(=O)n(C)c(=O)n2C	/	/	7	/	/	-18	/
C=C(C)CSc1nc2c(c(=O)n(C)c(=O)n2C)n1Cc1ccccc1	/	/	8	/	/	50	/
COc1cccc(C(=O)Nc2sc3c(c2C#N)CCN(C(C)=O)C3)c1	28	61*	7	-16	-7	-50	36
C[n+]1cn(CC(O)COc2ccc(I)cc2)c2ccccc21 (stereo not given)	/	/	11	/	/	6	/
CCN(CC)C(=O)c1sc2nc(N3CCOCC3)c3c(c2c1N)CCCC3	80*	76*	16	-22	8	32	10
CC1=C(SCCC#N)S/C(=C2\SC(C)=C(SCCC#N)S2)S1	95*	60*	9	3	1	7	3
C#CCOCCOCCOCCNc1nc(N2CCN(C(=O)CCCCCCCCCCNC(=O)[C@H](CCCCN)n3cc(C[C@@H](C)CC)nn3)CC2)nc(N2CCN(C(=O)CCCCCCCCCCNC(=O)[C@H](CCCCN)n3cc(C[C@@H](C)CC)nn3)CC2)n1	/	74*	/	/	4	/	-20
C=CCNC(=S)NNC(=O)c1ccccc1	29	-2	11	1	-1	-2	/
CCCCCCSC1=C(C#N)C(=O)NC2(CCCCC2)S1	-9	-38	1	-10	2	41	/
COc1ccc(C)cc1NC(=O)CSc1nc(C)nc2sc(C)c(C)c12	/	/	9	/	/	57	/
CN(Cc1ccccc1)S(=O)(=O)c1nnc(NC(=O)c2ccc(F)cc2)s1	2	78*	/	/	-2	/	22
Oc1c(I)cc(I)c2cccnc12	8	65*	12	2	-11	20	5
O=C(Nc1cccc(Br)c1)c1cc2ccccc2o1	4	97*	10	13	-5	-47	34
COc1ccc(-n2c(COc3cccc4ccccc34)nnc2SCCC(=O)O)cc1	/	/	38	/	/	51	/

Source: PubChem BioAssay
